According to article PMC5217177 (Journal of natural products, 2016):
“Also recorded” adds a separate entry of the source.

How the values were obtained:
[1] = tested on: Bacillus subtilis ATCC 6633; assay: MIC determination, broth dilution in 96-well plates; assay type: cell-based; conditions: LB medium, 28–37 °C, 16–48 h, OD600 read-out, max conc ~10 μg/mL
How it was run: (§1)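 Starter cultures were grown 16 h at 37 °C and 250 rpm, then diluted in medium to OD600 ~0.1. Test compound was serially diluted in DMSO, with DMSO alone as the negative control. Positive controls were kanamycin for the bacteria and amphotericin B for the yeast. Plates were shaken at 160 rpm during incubation. OD600 was normalized to vehicle wells, and the lowest inhibitory concentration was taken as the MIC.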

[2] = tested on: Salmonella enterica ATCC 10708; assay: as above; assay type: cell-based; conditions: nutrient broth, 28–37 °C, 16–48 h, OD600 read-out, max conc ~10 μg/mL
How it was run: as §1

[3] = tested on: Escherichia coli ATCC 12435; assay: as above; assay type: cell-based; conditions: LB medium, 28–37 °C, 16–48 h, OD600 read-out, max conc ~10 μg/mL
How it was run: as §1

[4] = tested on: Saccharomyces cerevisiae ATCC 204508; assay: as above; assay type: cell-based; conditions: YAPD medium, 28–37 °C, 16–48 h, OD600 read-out, max conc ~10 μg/mL
How it was run: as §1

[5] = tested on: S. aureus and B. subtilis; conditions: cited from earlier work
[6] = Stability under acidic conditions; assay type: physicochemical; conditions: observed during HPLC purification with TFA; UV/Vis monitoring
Gram-positive strains = assay: Antibacterial activity, comparisons across the tested strains; assay type: cell-based; conditions: from MIC of Table 3
[7] = tested on: two human cancer cell lines; assay: Cytotoxicity, comparison across PC3 and A549; assay type: cell-based; conditions: PC3 and A549, 48 h

Substance | MIC, B. subtilis [1] [mg/L] | MIC, S. enterica [2] [mg/L] | MIC, E. coli [3] [mg/L] | MIC, S. cerevisae [4] [mg/L] | antibacterial activity based on zones of inhibition [5] | stability under acidic conditions [6] | fold more potent than actinomycin Y3 (antibacterial) (Gram-positive strains) [fold] | fold change in EC50 compared to actinomycin D (less potent) [7]
actinomycin Y3 | >9.33 | >9.33 | >9.33 | >9.33 | – | – | – | –
actinomycin Y5 | – | – | – | – | modest antibacterial activity | – | – | –
actinomycin Y4 | >9.32 | >9.32 | >9.32 | >9.32 | – | – | – | –
actinomycin Y6 [Compound 1] | 0.59 | >9.46 | >9.46 | 9.46 | – | not stable under acidic conditions; also recorded: unstable under acidic condition | ≥ 9 | 278–355 fold
